Columns and labels:
[1] = target: Phosphatidylinositol 4,5-bisphosphate 3-kinase catalytic subunit alpha isoform (Homo sapiens) (UniProt P42336); experiment: Inhibition of PI3Kalpha at 10; settings: concentration not given here
Cytochrome P450 1A2 = Cytochrome P450 1A2 (Homo sapiens, UniProt P05177); experiment: Inhibition of human CYP1A2; format: ADME
Outline: (§1)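 Recombinant human CYP isoforms with isoform-specific probe substrates and NADPH. Compound at 0.1–25 μM, final DMSO 0.3%. Metabolites measured by mass spectrometry, except CYP1A2, which used a fluorescent metabolite. IC50 derived from the decrease in metabolite formation compared with vehicle control.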

[2] = Cmax in Sprague-Dawley rat at 10 mg/kg, po; format: ADME, organism-based; design: dose 10 mg/kg, route oral; settings: in vivo
Outline: (§2)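 Parallel design with six male rats: three given 5 mg/kg iv in EDPW (10% EtOH, 10% DMA, 30% PG, 50% water), three given 10 mg/kg orally in aqueous 0.5% CMC with 0.25% Tween 20. Carotid cannula blood sampled up to 24 h. Plasma levels by LC/MS/MS (LLOQ 1.00 ng/mL). Noncompartmental analysis.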

NADPH oxidase 2 = NADPH oxidase 2 (Homo sapiens, UniProt P04839); experiment: Inhibition of human NOX2 overexpressed in […] cell membrane assessed as ROS production by cell free assay in presence of NADPH
Outline: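 Nox2 source: membranes from human polymorphonuclear cells, sonicated and collected at the 17/40% sucrose interface. ROS read by Amplex Red/HRP in PBS after NADPH addition, with compound at 1 nM–100 μM for 20 min at 37 °C. Background taken without membranes or agonist. Ki via Cheng-Prusoff, mean of ≥3 experiments in triplicate.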

[3] = target: Polyunsaturated fatty acid lipoxygenase ALOX12 (Homo sapiens) (UniProt P18054); experiment: Inhibition of human 12-lipoxygenase at 10 uM
[4] = target: Protein kinase C delta type (Homo sapiens) (UniProt Q05655); experiment: Inhibition of human PKCdelta at 10 uM
Chain of Protein kinase C delta type (Homo sapiens) (Q05655 whole entry, looked up): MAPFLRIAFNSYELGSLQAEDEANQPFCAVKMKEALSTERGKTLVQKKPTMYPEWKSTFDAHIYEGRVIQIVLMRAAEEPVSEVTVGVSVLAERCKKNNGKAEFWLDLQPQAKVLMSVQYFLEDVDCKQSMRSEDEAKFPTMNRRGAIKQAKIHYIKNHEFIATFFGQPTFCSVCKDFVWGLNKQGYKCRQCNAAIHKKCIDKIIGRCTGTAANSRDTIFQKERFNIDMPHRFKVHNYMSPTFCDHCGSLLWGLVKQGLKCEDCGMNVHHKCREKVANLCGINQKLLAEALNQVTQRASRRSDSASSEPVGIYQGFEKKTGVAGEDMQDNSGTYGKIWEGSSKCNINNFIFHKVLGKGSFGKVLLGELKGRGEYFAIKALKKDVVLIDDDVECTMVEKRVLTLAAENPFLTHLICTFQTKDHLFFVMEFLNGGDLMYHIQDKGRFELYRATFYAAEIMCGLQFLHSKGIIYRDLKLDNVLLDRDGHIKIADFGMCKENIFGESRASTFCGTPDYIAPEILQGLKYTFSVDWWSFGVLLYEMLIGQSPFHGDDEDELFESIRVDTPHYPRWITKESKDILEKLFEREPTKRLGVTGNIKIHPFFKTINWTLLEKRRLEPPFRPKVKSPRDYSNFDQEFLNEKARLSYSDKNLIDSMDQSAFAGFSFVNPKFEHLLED

[5] = target: Nitric oxide synthase, endothelial (Homo sapiens) (UniProt P29474); experiment: Inhibition of eNOS at 10 uM
Chain of Nitric oxide synthase, endothelial (Homo sapiens) (P29474 whole entry, looked up): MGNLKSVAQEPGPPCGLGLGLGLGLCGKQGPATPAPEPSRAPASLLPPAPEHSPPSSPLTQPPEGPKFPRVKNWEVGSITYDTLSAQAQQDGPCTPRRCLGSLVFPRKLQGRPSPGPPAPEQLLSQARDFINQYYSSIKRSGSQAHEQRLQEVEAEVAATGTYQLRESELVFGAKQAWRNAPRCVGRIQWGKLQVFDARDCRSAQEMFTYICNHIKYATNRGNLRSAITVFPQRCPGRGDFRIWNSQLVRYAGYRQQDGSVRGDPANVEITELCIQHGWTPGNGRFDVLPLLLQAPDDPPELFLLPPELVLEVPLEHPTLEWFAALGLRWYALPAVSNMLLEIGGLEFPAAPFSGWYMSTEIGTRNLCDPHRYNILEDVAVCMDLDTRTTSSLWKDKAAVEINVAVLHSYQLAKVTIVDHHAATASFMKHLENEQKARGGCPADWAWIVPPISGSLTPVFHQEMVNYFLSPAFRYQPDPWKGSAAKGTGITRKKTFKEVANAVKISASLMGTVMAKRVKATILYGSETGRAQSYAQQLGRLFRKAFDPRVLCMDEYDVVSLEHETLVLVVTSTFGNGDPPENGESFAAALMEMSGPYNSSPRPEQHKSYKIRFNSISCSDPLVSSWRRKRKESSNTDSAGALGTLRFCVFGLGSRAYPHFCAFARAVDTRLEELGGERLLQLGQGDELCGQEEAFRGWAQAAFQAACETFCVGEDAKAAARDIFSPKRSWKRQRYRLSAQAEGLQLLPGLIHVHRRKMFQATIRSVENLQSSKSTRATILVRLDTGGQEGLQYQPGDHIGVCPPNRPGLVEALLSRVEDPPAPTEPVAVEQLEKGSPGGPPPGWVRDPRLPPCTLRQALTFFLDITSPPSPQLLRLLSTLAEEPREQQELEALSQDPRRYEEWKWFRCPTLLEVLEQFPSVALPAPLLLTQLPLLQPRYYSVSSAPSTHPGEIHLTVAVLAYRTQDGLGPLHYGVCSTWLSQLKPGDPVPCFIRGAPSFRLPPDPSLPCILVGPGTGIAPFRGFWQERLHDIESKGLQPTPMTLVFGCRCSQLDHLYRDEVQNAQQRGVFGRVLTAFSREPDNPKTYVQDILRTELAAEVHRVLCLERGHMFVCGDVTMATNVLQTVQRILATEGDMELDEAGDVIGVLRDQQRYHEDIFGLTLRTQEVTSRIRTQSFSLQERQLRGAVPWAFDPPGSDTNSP

[6] = Tmax in Sprague-Dawley rat at 10 mg/kg, po; format: ADME, organism-based; design: dose 10 mg/kg, route oral; settings: in vivo
Outline: (§3)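 Parallel design in male rats, three per group. Group 1: 5 mg/kg iv in EDPW (10% EtOH, 10% DMA, 30% PG, 50% water). Group 2: 10 mg/kg oral in aqueous 0.5% CMC with 0.25% Tween 20. Carotid cannula blood drawn up to 24 h. Plasma measured by LC/MS/MS (LLOQ 1.00 ng/mL), noncompartmental analysis.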

Cytochrome P450 2C9 = Cytochrome P450 2C9 (Homo sapiens, UniProt P11712); experiment: Inhibition of human CYP2C9; format: ADME; outline: as §1
Chain of Cytochrome P450 2C9 (P11712 whole entry): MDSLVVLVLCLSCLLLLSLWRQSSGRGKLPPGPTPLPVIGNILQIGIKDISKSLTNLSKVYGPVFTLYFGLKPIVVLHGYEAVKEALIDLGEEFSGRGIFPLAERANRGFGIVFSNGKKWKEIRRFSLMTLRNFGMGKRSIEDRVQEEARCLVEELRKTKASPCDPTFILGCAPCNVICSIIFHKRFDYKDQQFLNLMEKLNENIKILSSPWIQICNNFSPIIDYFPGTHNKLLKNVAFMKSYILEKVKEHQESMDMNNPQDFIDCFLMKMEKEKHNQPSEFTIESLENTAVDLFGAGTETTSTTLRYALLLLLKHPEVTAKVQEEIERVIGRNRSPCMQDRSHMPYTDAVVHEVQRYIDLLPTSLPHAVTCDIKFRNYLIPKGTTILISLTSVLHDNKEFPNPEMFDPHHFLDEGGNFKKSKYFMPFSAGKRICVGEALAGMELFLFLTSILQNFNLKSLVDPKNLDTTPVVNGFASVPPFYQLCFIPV

[7] = Clearance in Sprague-Dawley rat at 5 mg/kg, iv; format: ADME, organism-based; design: dose 5 mg/kg, route intravenous; settings: in vivo; outline: as §2
[8] = AUC (infinity) in Sprague-Dawley rat at 5 mg/kg, iv; format: ADME, organism-based; design: time infinity, dose 5 mg/kg, route intravenous; settings: plasma; outline: as §2
[9] = target: Tyrosine-protein phosphatase non-receptor type 1 (Homo sapiens) (UniProt P18031); experiment: Inhibition of human PTP1B at 10 uM
Chain of Tyrosine-protein phosphatase non-receptor type 1 (Homo sapiens) (P18031 whole entry): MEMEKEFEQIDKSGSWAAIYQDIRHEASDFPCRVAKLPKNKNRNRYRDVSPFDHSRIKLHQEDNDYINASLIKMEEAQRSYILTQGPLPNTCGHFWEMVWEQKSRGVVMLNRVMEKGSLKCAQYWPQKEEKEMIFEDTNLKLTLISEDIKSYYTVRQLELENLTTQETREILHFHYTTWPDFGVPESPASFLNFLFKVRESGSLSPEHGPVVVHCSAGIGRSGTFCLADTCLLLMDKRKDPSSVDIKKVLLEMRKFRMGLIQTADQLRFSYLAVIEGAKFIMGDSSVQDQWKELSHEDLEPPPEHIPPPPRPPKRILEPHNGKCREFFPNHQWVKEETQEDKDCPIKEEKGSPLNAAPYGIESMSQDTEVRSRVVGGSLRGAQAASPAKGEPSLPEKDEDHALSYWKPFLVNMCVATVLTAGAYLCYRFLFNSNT

NADPH oxidase 4 = target: T1, NADPH oxidase 4 (Homo sapiens, UniProt Q9NPH5); experiment: Inhibition of human NOX4 overexpressed in T-REx-293 cell membrane assessed as ROS production by cell free assay in presence of NADPH; settings: in the assay text read “T-REx-293 cell membrane” for “human PMN cell membrane”
T1 sequence (Q9NPH5 whole entry): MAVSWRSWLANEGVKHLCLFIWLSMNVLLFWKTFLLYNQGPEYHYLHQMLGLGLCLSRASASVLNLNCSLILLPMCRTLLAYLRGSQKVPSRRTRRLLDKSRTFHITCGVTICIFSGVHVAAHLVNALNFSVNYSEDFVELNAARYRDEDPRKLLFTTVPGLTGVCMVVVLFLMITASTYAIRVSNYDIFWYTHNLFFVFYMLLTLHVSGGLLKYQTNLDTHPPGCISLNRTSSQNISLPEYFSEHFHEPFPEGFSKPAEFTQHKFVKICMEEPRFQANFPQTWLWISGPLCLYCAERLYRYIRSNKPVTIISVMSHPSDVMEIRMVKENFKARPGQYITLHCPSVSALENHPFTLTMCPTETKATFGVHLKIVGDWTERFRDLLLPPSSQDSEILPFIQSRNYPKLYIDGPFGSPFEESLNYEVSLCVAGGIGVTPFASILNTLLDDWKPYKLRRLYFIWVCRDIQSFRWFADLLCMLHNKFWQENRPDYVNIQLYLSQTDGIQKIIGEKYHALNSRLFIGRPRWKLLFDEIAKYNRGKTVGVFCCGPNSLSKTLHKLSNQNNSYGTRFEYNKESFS
Outline: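 hNOX4 T-REx-293 cells induced with tetracycline (1 μg/mL, 24 h), sonicated in sucrose/NaCl/EGTA PBS buffer pH 7.4, membranes taken from a sucrose gradient. NADPH-triggered ROS measured by Amplex Red/HRP in PBS, with compound at 1 nM–100 μM, 20 min at 37 °C. Ki by Cheng-Prusoff from ≥3 triplicate experiments.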

Cytochrome P450 2D6 = Cytochrome P450 2D6 (Homo sapiens, UniProt P10635); experiment: Inhibition of human CYP2D6; format: ADME; outline: as §1
[10] = target: Mitogen-activated protein kinase kinase kinase 5 (Homo sapiens) (UniProt Q99683); experiment: Inhibition of human ASK1 at 10 uM
[11] = target: Nitric oxide synthase, inducible (Homo sapiens) (UniProt P35228); experiment: Inhibition of iNOS at 10 uM
[12] = Volume of distribution at steady state in Sprague-Dawley rat at 5 mg/kg, iv; format: ADME, organism-based; design: dose 5 mg/kg, route intravenous; settings: in vivo, read-out: Vdss; outline: as §3
[13] = target: Protein kinase C beta type (Homo sapiens) (UniProt P05771); experiment: Inhibition of human PKCbeta at 10 uM
Mus musculus = experiment: Toxicity in mouse up to 1000 mg/kg, po over 2 weeks; format: organism-based; design: dose 1000 mg/kg, route oral; settings: in vivo, 336 h
Outline: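 Dose range finding in mice, given orally for 2 weeks at up to 1000 mg/kg.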

[14] = target: Polyunsaturated fatty acid lipoxygenase ALOX15 (Homo sapiens) (UniProt P16050); experiment: Inhibition of 15-lipoxygenase at 10 uM
Chain of Polyunsaturated fatty acid lipoxygenase ALOX15 (Homo sapiens) (P16050 whole entry, canonical isoform): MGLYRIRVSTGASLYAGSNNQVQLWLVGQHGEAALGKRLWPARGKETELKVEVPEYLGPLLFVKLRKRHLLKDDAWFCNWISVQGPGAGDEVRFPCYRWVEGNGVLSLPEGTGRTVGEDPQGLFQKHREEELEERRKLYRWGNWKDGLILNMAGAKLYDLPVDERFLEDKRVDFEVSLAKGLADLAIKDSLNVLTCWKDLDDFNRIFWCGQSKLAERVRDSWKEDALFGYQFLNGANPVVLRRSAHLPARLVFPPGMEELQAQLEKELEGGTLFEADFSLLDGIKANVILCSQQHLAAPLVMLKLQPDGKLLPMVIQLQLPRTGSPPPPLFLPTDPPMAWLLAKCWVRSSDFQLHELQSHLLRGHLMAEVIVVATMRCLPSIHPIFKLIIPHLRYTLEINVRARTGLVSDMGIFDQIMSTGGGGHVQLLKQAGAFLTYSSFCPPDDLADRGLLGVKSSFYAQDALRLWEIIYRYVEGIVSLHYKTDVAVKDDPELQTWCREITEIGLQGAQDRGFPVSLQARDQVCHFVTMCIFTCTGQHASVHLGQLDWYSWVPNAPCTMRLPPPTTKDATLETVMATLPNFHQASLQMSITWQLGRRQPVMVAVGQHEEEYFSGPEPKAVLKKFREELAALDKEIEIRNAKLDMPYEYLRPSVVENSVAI

[15] = target: Phosphatidylinositol 4,5-bisphosphate 3-kinase catalytic subunit delta isoform (Homo sapiens) (UniProt O00329); experiment: Inhibition of PI3Kdelta at 10; settings: concentration not given here
Chain of Phosphatidylinositol 4,5-bisphosphate 3-kinase catalytic subunit delta isoform (Homo sapiens) (O00329 whole entry, canonical isoform): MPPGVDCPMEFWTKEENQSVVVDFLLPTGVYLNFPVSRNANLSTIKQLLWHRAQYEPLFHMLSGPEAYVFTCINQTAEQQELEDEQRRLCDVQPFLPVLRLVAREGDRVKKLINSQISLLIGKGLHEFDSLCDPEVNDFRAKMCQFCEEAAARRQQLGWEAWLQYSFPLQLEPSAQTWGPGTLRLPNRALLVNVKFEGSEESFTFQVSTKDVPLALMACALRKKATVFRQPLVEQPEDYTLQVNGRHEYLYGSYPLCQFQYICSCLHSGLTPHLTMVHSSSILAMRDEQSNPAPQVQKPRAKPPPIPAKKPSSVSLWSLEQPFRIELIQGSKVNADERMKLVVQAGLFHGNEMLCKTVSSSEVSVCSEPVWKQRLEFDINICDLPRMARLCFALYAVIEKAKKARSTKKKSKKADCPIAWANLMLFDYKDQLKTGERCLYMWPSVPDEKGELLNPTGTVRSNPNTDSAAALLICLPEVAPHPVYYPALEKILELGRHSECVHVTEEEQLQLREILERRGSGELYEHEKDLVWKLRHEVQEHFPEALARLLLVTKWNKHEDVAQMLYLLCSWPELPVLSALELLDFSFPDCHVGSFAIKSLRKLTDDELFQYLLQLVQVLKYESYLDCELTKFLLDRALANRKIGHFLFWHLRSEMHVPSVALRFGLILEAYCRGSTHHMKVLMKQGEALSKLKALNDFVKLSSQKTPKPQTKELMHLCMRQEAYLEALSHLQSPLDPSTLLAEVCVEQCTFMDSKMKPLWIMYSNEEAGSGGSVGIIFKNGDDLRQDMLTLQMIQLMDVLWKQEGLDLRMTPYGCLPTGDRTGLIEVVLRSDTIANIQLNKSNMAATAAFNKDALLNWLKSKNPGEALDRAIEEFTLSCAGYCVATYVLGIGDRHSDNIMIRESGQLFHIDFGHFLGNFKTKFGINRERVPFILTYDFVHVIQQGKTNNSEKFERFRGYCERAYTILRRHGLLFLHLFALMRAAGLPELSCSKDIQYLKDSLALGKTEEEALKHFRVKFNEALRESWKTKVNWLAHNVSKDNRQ

[16] = target: MAP kinase p38 (Homo sapiens) (UniProt O15264+Q15759+Q16539+P53778); experiment: Inhibition of human p38 MAP kinase at 10 uM; format: protein assay
[17] = Intrinsic clearance in Sprague-Dawley rat liver microsomes assessed per mg of protein at 0.5 uM; format: ADME, Microsome
Outline: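 Phase I stability assay in pooled liver microsomes (human: male and female; rat: male Sprague-Dawley). Microsomes at 0.5 mg/mL final in 0.1 M phosphate pH 7.4. Compound 0.5 μM final, 0.25% DMSO. Preincubated at 37 °C, reaction started with 1 mM NADPH. Sampled at 0, 5, 15, 30 and 45 min, with a 45 min minus-NADPH control. Methanol quench with internal standard, LC/MS-MS, intrinsic clearance calculated.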

[18] = Inhibition of potassium channel at 10 uM
[19] = Half life in Sprague-Dawley rat at 5 mg/kg, iv; format: ADME, organism-based; design: dose 5 mg/kg, route intravenous; settings: in vivo; outline: as §2

Chain of Cytochrome P450 1A2 (P05177 whole entry, canonical isoform): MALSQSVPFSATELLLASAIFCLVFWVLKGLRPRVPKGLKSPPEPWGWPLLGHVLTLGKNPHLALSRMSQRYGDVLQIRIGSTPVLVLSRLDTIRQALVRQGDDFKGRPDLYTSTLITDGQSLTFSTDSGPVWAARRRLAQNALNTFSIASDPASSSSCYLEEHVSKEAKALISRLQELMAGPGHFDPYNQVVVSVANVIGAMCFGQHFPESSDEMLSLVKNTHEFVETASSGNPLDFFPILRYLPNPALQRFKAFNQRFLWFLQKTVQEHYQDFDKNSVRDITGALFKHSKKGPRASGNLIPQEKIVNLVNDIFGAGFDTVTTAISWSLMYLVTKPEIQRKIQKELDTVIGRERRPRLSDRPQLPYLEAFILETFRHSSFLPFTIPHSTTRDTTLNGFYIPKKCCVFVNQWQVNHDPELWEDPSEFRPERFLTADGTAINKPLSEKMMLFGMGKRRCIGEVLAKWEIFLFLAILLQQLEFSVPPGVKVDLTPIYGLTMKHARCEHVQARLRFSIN

`Cc1c2c(=O)n(-c3ccccc3Cl)[nH]c2cc(=O)n1Cc1ccccn1` gave an inhibition [1] of 0%, an IC50 (Cytochrome P450 1A2) greater than 25000 nM and a Cmax [2] of 3150 ng/mL. For the same compound, the Ki (NADPH oxidase 2) was 1530 nM, the inhibition [3] was 2% and the inhibition [4] was 0%. The inhibition [5] was 6%, the Tmax [6] was 1.5 h and the IC50 (Cytochrome P450 2C9) was greater than 25000 nM. The clearance [7] was 7.83 mL/min/kg, the AUC(0-inf) [8] was 11000 ng·h/mL and the inhibition [9] was 0%. For the same compound, the Ki (NADPH oxidase 4) was 165 nM, the IC50 (Cytochrome P450 2D6) was greater than 25000 nM and the inhibition [10] was 0%. For the same compound, the inhibition [11] was 0%, the Vd [12] was 1.08 L/kg and the inhibition [13] was 0%. The Activity (Mus musculus) was “Non-toxic”, the inhibition [14] was 0% and the inhibition [15] was 0%. For the same compound, the inhibition [16] was 10%, the microsomal CLint at 0.5 µM [17] was 70.2 µL/min/mg and the inhibition [18] was 0%. It also gave a half-life [19] of 3.63 h.

From ChEMBL document CHEMBL1275350, “First in class, potent, and orally bioavailable NADPH oxidase isoform 4 (Nox4) inhibitors for the treatment of idiopathic pulmonary fibrosis” (J Med Chem, 2010)
